Measurements taken from publication PMC3677216 (Bioorganic & medicinal chemistry letters, 2013).

What was measured:
NCI-60 cell panel = assay: NCI-60 cell panel, Sulforhodamine B assay; format: cell-based; settings: NCI-60 panel
In short: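 NCI-60 panel screen. Viability read by Sulforhodamine B staining of total protein, a measure of cell number rather than metabolic activity. Values are GI50, defined from the change in cell counts relative to the starting number of cells. Some panel lines were not tested.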

HeLa cells = assay: Cytotoxicity; format: cell-based
[1] = tested on: human CD34+ blood stem/progenitor cells; assay: Cytotoxicity in normal CD34+ blood stem/progenitor cells; format: cell-based
MA9.3 AML cell line = assay: Cytotoxicity in MA9.3 AML cells; format: cell-based, human; settings: for therapeutic index: between MA9.3 AML cell line and non-cancerous human CD34+ blood stem/progenitor cells

CN(CCCOc1ccc(O)cc1)c1ccccc1 [Compound 7]
range of distribution of GI50 values (NCI-60 cell panel): 53 fold

CCOc1ccc(O)cc1 [Compound 12]
potency / anticancer cell activity (in words) (HeLa cells): no potency

N.N.[Cl][Pt][Cl] [cisplatin]
IC50 [1]: 15 ± 2 µM | IC50 (MA9.3 AML cell line; MA9.3 AML cells): 14 ± 0.7 µM | therapeutic index (MA9.3 AML cell line): 1.0 ± 0.2

CC(C)N(CCOc1ccc(O)cc1)c1ccccc1 [Compound 4]
decrease in potency relative to compound 2 (HeLa cells): 3 fold

CN(C(=O)COc1ccc(O)cc1)c1ccccc1 [Compound 11]
potency / anticancer cell activity (in words) (HeLa cells): anticancer cell activity was eliminated

Oc1ccc(OCCN(CCOc2ccc(O)cc2)c2ccccc2)cc1 [Compound 5]
potency relative to compound 3 (HeLa cells): potency doubled | range of distribution of GI50 values (NCI-60 cell panel): 55 fold

CN(CCCOc1ccccc1)c1ccccc1 [Compound 13]
potency / anticancer cell activity (in words) (HeLa cells): complete loss of potency

CN(CCCBr)c1ccccc1 [Compound 14]
potency / anticancer cell activity (in words) (HeLa cells): loss of potency

COc1cccc2c1C(=O)c1c(O)c3c(c(O)c1C2=O)C[C@@](O)(C(=O)CO)C[C@@H]3O[C@H]1C[C@H](N)[C@H](O)[C@H](C)O1 [doxorubicin]
therapeutic index (MA9.3 AML cell line): 0.9 ± 0.2
